# According to PubChem BioAssay AID1424 (The Scripps Research Institute Molecular Screening Center, 2008):
# In all, about 220,000 compounds went through this assay and about 390 (0.18%) were called active.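 How the source made its calls: active means activation above its plate's cutoff, the mean activation of test wells on that plate plus 3 SD (cut at about 19% in these data); inactive means the rest.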 What follows is part of a selection rich in actives, with near analogues and random picks from the rest.
# System: transient receptor potential cation channel N1 (TRPN1/NompC), Danio rerio
# Test: zebrafish TRPN1 channel agonists, primary screen, cell-based, HEK293, calcium fluorescence (AID 1424);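 further: 0% = DMSO alone and 100% = 87 µM carbachol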
# Details: HEK293 zebrafish TRPN1-YFP, Fluo-8 calcium fluorescence; at 3 µM; stronger effect = higher value; 100% = response to 87 µM carbachol
# Method in brief: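 Control set: carbachol 87 µM as high control, DMSO as low control; system: HEK293 stable line with zebrafish TRPN1-YFP; read-out: % activation versus carbachol response; detection: intracellular calcium fluorescence with Fluo-8; doses: single test compound dose, 3 µM nominal, 0.3% DMSO; schedule: dye 1 h 37 °C plus 30 min RT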
row,SMILES,activation
1,CCOc1ccc(NC(=O)c2ccccc2NS(C)(=O)=O)cc1,0.2% (inactive)
2,CN(C)CCCN(Cc1cc2cc3c(cc2[nH]c1=O)OCCO3)C(=O)NC1CCCCC1,1.71% (inactive)
3,COc1ccc(C(C)=O)cc1COc1ccc(Cl)c(C)c1,0.81% (inactive)
4,Cc1ccc(O)c(NC(=O)COc2cc(C)ccc2C)c1,-0.38% (inactive)
5,Cc1cc2nc3c(=O)n(Cc4ccccc4)c(=O)[nH]c3nc2cc1N,37.4% (active)
6,COc1ccc(C(=O)N/N=C(\C)CC(=O)Nc2ccc(Cl)cn2)cc1,-1.34% (inactive)
7,CCOc1cc(/C=C2/C(=N)N3OC(C)=CC3=NC2=O)ccc1OC,-0.5% (inactive)
8,Cc1c(Cl)cccc1NC(=O)Nc1ccc(C(=O)N2CCCC2)cc1,-0.96% (inactive)
9,Cc1nc2sc(C(=O)c3ccccc3)c(N)c2c2c1CCCC2,-0.99% (inactive)
10,COC(=O)c1ccc(NC(=O)c2ccccc2NS(=O)(=O)c2ccccc2)cc1,19.8% (active)
11,Cc1ccc(C(=O)Nc2nnc(-c3ccncc3)s2)o1,1.91% (inactive)
12,CC(C)Cc1nc(Cl)c(C#N)c2c1CCC2,-2.32% (inactive)
13,CC(NC(=O)COC(=O)c1ccc2c(c1)OCO2)c1ccccc1 (stereo unspecified),1% (inactive)
14,N#C/C(=C/c1cccc([N+](=O)[O-])c1)c1nnc2n1CCCCC2,2.1% (inactive)
15,O=C(O)c1cccc(N2C(=O)Nc3ccccc3N2O)c1,-0.51% (inactive)
16,CCn1c(=S)[nH]c2sc3c(c2c1=O)CCCCC3,0.92% (inactive)
17,COc1ccc(OC)c(-c2c(=O)n(OCc3ccccc3Br)c3ccccc3[n+]2[O-])c1,-1.72% (inactive)
18,Cc1onc(-c2ccccc2)c1C(=O)NNC(=S)NC(=O)c1ccc(F)cc1,13.6% (inactive)
19,CCN(Cc1ccccc1)S(=O)(=O)c1cc(C(=O)O)ccc1OC,-2.45% (inactive)
20,O=C(O)CCN(Cc1ccccc1)S(=O)(=O)c1c(Cl)cccc1Cl,0.3% (inactive)
21,O=C(O)CCC(=O)Nc1nc2ccc([N+](=O)[O-])cc2s1,-0.08% (inactive)
22,O=C(Nc1nc2ccc([N+](=O)[O-])cc2s1)c1ccncc1,4.01% (inactive)
23,Cc1cc(=O)oc2cc(OCCC[n+]3ccccc3)ccc12,0.59% (inactive)

row,SMILES,activation
1,Cc1ccc(CN(C)CC(=O)Nc2cccc([N+](=O)[O-])c2)o1,-1.16% (inactive)
2,COc1ccc(OCc2n[nH]c(=S)n2N)cc1,0.96% (inactive)
3,CC(=O)Nc1ccc(S(=O)(=O)NC2(C(F)(F)F)C(=O)Nc3c2c(=O)[nH]c(=O)n3Cc2ccccc2)cc1 (stereo unspecified),2.33% (inactive)
4,Cc1nc(S(=O)(=O)c2ccc(Br)cc2)nc2c1CCC2,0.17% (inactive)
5,CCCc1nnc(SCC(=O)N2C(C)CCCC2C)n1CC (stereo unspecified),37.6% (active)
6,CCCCCCCCCOC1OC(CO)C(O)C(O)C1NC(C)=O (stereo unspecified),1.72% (inactive)
7,O=C1NCC(=O)N(Cc2ccccc2)/C1=C/c1ccccc1,0.65% (inactive)
8,O=C(CNCc1ccc(Cl)cc1)Nc1cccc(C(=O)O)c1,0.21% (inactive)
9,COc1ccccc1C1CC(=O)n2c(nc(-c3ccccc3)c2-c2ccccc2)S1 (stereo unspecified),-0.42% (inactive)
10,COC(=O)c1ccc(CN2CCC(CO)(Cc3ccc(OC)cc3)CC2)cc1,4.67% (inactive)
11,COc1cc(OC)c(-n2cc(-c3ccc(Cl)cc3)[nH]c2=O)cc1Cl,32.6% (active)
12,COc1ccc(COC(=O)N/N=C(\C)CC(=O)Nc2ccc(Cl)cc2)cc1,-1.28% (inactive)
13,CCOC(=O)CC1C(=O)NCCN1c1nc2c(C)cccn2c(=O)c1/C=C1\SC(=S)N(C(C)CC)C1=O (stereo unspecified),23.3% (active)
14,NC(=O)CC[C@@H]1NC(=O)[C@@H]2CCCN2C(=O)c2cc([N+](=O)[O-])cc(F)c2NCCC[C@@H](C(N)=O)NC1=O,1.08% (inactive)
15,Cc1nc(=O)c(-c2ccccc2)c(C)n1-c1ccc(Br)cc1,1.06% (inactive)
16,CC1C(=O)NC(=O)C1c1ccccc1 (stereo unspecified),0.95% (inactive)
17,CC(=O)c1sc(NC(=O)C2=NN(c3ccccc3)C(=O)CC2)nc1C,0.7% (inactive)
18,CC(=O)Nc1ccccc1C(=O)C(=O)Nc1ccc(F)cc1,0% (inactive)
19,Cc1ccc(N2C(=O)CC(N3CCSCC3)C2=O)c(C)c1 (stereo unspecified),40.3% (active)
20,CCCCCc1ccc(-c2ccc(OCC)cc2)nc1,1.46% (inactive)
21,Cn1nnnc1-c1cc(Cl)cc(Cl)c1,-0.59% (inactive)
22,COCCN(Cc1cc2cc3c(cc2nc1Cl)OCO3)C(=O)c1cccc(C)c1,0.19% (inactive)
23,CC(C)(C)NC(=O)CN(C(=O)c1csnn1)c1ccccc1-c1ccccc1,1.04% (inactive)
